Laboratory results: publication PMC5812400 (ESMO Open, 2018)
“And” between values parts separate entries of the source, which are not always exact repeats. Equal entries are not always repeated.

How the values were obtained:
[1] = Plasma PK of TAK-228 4 mg in single-agent QD PK run-in; assay type: in vivo, human; settings: for AUC(0-inf) / Cmax: geometric mean (%CV)
Procedure, shortened: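 Run-in ≤14 days before cycle 1. Three visits ≥48 h apart, each a 4 mg oral dose: unmilled fasted, milled after high-fat breakfast, milled fasted. No proton pump inhibitor within 5 days or H2 antagonist within 24 h. LC-MS/MS validated over 1–1000 ng/mL. ANOVA on log Cmax and AUC (treatment fixed, patient random); geometric mean ratios with 90% CI.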

[2] = Plasma PK of milled TAK-228 in TAK-228+P and TAK-228 QW arms, LC-MS/MS; assay type: in vivo, human; settings: for Cmax / Tmax / AUC(0-t) / AUC(0-inf) / Vd/F / half-life: human, plasma, oral
Procedure, shortened: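 Milled capsules given fasted. Combination arm sampled on cycle 1 day 2, the first dosing day, ~24 h after IV taxane 80 mg/m2; QW arm sampled on cycle 1 day 1. LC-MS/MS validated over 1–1000 ng/mL. PK parameters summarised descriptively (geometric/arithmetic means, medians, CV).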

[3] = tested on: advanced non-haematological malignancies; assay: Tumour response; assay type: in vivo, human
Procedure, shortened: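 Response assessed by RECIST 1.1 on contrast CT or MRI of chest, abdomen and pelvis; bone scans allowed for bone metastases. Same modality kept per patient. Baseline scan within 4 weeks before first dose, then cycle 3 day 1 and every two cycles until end of study or discontinuation. ORR = CR+PR; clinical benefit = CR+PR+SD, and CR+PR+SD ≥6 months.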

[4] = tested on: patients with haematological malignancies or advanced solid tumours; settings: unmilled TAK-228, haematological malignancies; ref 7 11; cited from earlier work
[5] = human, plasma, oral, 4 mg, 4 mg milled, fed (high-fat breakfast)

Structure (SMILES): CC(C)n1nc(-c2ccc3oc(N)nc3c2)c2c(N)ncnc21 [TAK-228, Sapanisertib]
- AUC(0-inf) ([1]; human, plasma, oral, 4 mg, 4 mg milled, fasted): 369 ng·h/mL
- AUC(0-inf) [1, 5]: 383 ng·h/mL
- Cmax [1, 5]: 21.6 ng/mL
- Cmax ([1]; human, plasma, oral, 4 mg, 4 mg unmilled, fasted): 34 ng/mL
- Tmax ([1]; human, plasma, oral, 4 mg, Tmax, median (range), 4 mg milled, fed (high-fat breakfast)): 6 h
- Reduction in geometric mean Cmax, fed versus fasted ([1]; milled 4 mg, high-fat breakfast vs empty stomach): ~ 40% and 40%
- CL/F, geometric mean (CV) ([2]; QW 20 mg (n=7)): 15.1 (46) L/hour
- CL/F, geometric mean (CV) ([2]; QW 30 mg (n=13)): 18.3 (63) L/hour
- Effect of paclitaxel administered 24 hours before TAK-228 on TAK-228 PK ([2]; combination arm vs QD arm (4 mg, milled, fasted)): no clinically meaningful effects
- Cmax ([2]; 4 mg): 28.5 ng/mL
- Tmax ([2]; 4 mg): 2.2 h
- AUC(0-t) ([2]; 6 mg): 244 ng·h/mL
- AUC(0-inf) ([2]; 20 mg): 1330 ng·h/mL
- AUC(0-t) ([2]; 20 mg): 1240 ng·h/mL
- Cmax ([2]; 20 mg): 209 ng/mL
- Vd/F ([2]; 20 mg): 125 L
- half-life ([2]; 20 mg): 6.1 h
- AUC(0-inf) ([2]; 30 mg): 1640 ng·h/mL
- AUC(0-t) ([2]; 30 mg): 1530 ng·h/mL
- Cmax ([2]; 30 mg): 235 ng/mL
- Tmax ([2]; 30 mg): 1 h
- Vd/F ([2]; 30 mg): 155 L
- half-life ([2]; 30 mg): 6 h
- Best overall response: CR ([3]; QD 3 mg (n=11)): 0 n (%)
- Best overall response: PD ([3]; QD 3 mg (n=11)): 3 (27) n (%)
- Best overall response: PR ([3]; QD 3 mg (n=11)): 1 (9) n (%)
- Best overall response: SD (<6 months) ([3]; QD 3 mg (n=11)): 3 (27) n (%)
- Best overall response: SD (≥6 months) ([3]; QD 3 mg (n=11)): 3 (27) n (%)
- Clinical benefit rate CR+PR + SD ([3]; QD 3 mg (n=11)): 7 (64) n (%)
- Clinical benefit rate CR+PR + SD ≥6 months ([3]; QD 3 mg (n=11)): 4 (36) n (%)
- Objective response rate (CR+PR) ([3]; QD 3 mg (n=11)): 1 (9) n (%)
- Best overall response: CR ([3]; QD 4 mg (n=6)): 0 n (%)
- Best overall response: PD ([3]; QD 4 mg (n=6)): 3 (50) n (%)
- Best overall response: PR ([3]; QD 4 mg (n=6)): 1 (17) n (%)
- Best overall response: SD (<6 months) ([3]; QD 4 mg (n=6)): 0 n (%)
- Best overall response: SD (≥6 months) ([3]; QD 4 mg (n=6)): 1 (17) n (%)
- Clinical benefit rate CR+PR + SD ([3]; QD 4 mg (n=6)): 2 (33) n (%)
- Clinical benefit rate CR+PR + SD ≥6 months ([3]; QD 4 mg (n=6)): 2 (33) n (%)
- Objective response rate (CR+PR) ([3]; QD 4 mg (n=6)): 1 (17) n (%)
- Best overall response: CR ([3]; QD Total (n=17)): 0 n (%)
- Best overall response: PD ([3]; QD Total (n=17)): 6 (35) n (%)
- Best overall response: PR ([3]; QD Total (n=17)): 2 (12) n (%)
- Best overall response: SD (<6 months) ([3]; QD Total (n=17)): 3 (18) n (%)
- Best overall response: SD (≥6 months) ([3]; QD Total (n=17)): 4 (24) n (%)
- Clinical benefit rate CR+PR + SD ([3]; QD Total (n=17)): 9 (53) n (%)
- Clinical benefit rate CR+PR + SD ≥6 months ([3]; QD Total (n=17)): 6 (35) n (%)
- Objective response rate (CR+PR) ([3]; QD Total (n=17)): 2 (12) n (%)
- Objective response rate (ORR) ([3]; QD arm): 12%
- Overall clinical benefit rate (CR+PR + SD) ([3]; QD arm (9/17 patients)): 52.9%
- Best overall response: CR ([3]; QW 20 mg (n=7)): 0 n (%)
- Best overall response: PD ([3]; QW 20 mg (n=7)): 3 (43) n (%)
- Best overall response: PR ([3]; QW 20 mg (n=7)): 0 n (%)
- Best overall response: SD (<6 months) ([3]; QW 20 mg (n=7)): 3 (43) n (%)
- Best overall response: SD (≥6 months) ([3]; QW 20 mg (n=7)): 0 n (%)
- Clinical benefit rate CR+PR + SD ([3]; QW 20 mg (n=7)): 3 (43) n (%)
- Clinical benefit rate CR+PR + SD ≥6 months ([3]; QW 20 mg (n=7)): 0 n (%)
- Objective response rate (CR+PR) ([3]; QW 20 mg (n=7)): 0 n (%)
- Best overall response: CR ([3]; QW 30 mg (n=13)): 0 n (%)
- Best overall response: PD ([3]; QW 30 mg (n=13)): 3 (23) n (%)
- Best overall response: PR ([3]; QW 30 mg (n=13)): 0 n (%)
- Best overall response: SD (<6 months) ([3]; QW 30 mg (n=13)): 5 (39) n (%)
- Best overall response: SD (≥6 months) ([3]; QW 30 mg (n=13)): 1 (8) n (%)
- Clinical benefit rate CR+PR + SD ([3]; QW 30 mg (n=13)): 6 (46) n (%)
- Clinical benefit rate CR+PR + SD ≥6 months ([3]; QW 30 mg (n=13)): 1 (8) n (%)
- Objective response rate (CR+PR) ([3]; QW 30 mg (n=13)): 0 n (%)
- Best overall response: CR ([3]; QW Total (n=20)): 0 n (%)
- Best overall response: PD ([3]; QW Total (n=20)): 6 (30) n (%)
- Best overall response: PR ([3]; QW Total (n=20)): 0 n (%)
- Best overall response: SD (<6 months) ([3]; QW Total (n=20)): 8 (40) n (%)
- Best overall response: SD (≥6 months) ([3]; QW Total (n=20)): 1 (5) n (%)
- Clinical benefit rate CR+PR + SD ([3]; QW Total (n=20)): 9 (45) n (%)
- Clinical benefit rate CR+PR + SD ≥6 months ([3]; QW Total (n=20)): 1 (5) n (%)
- Objective response rate (CR+PR) ([3]; QW Total (n=20)): 0 n (%)
- Objective response rate (ORR) ([3]; QW arm): 0%
- Overall clinical benefit rate (CR+PR + SD) ([3]; QW arm (9/20 patients)): 45%
- Incidence of grade ≥3 drug-related AEs [4]: 31%
